# From paper PMC8606320 (Bioorganic & Medicinal Chemistry, 2021)
# Assays:
# [1] = system: SARS-CoV-2; type: cell-based
# [2] = system: SARS-CoV-2; details: COVID-19 patients, on the 6th day; cited from earlier work
# [3] = In vivo acute toxicity assay; details: oral 230 mg/kg twice a day
# Method in brief: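 Test compounds as sulfate salts, dissolved in physiological saline. Mice (25 g) were fasted overnight: 16 male and 16 female in four groups (n = 8), male and female vehicle controls and male and female test groups. They were dosed intragastrically with vehicle or 230 mg/kg twice a day. Death, daily behaviour and body weight were monitored for 20 days, and survival was plotted as curves.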
compound,measurement,setting,value
"CCN(CCO)CCCC(C)Nc1ccnc2cc(Cl)ccc12.O=S(=O)(O)O (racemic) [Rac-HCQ, hydroxychloroquine, reference compound]",inhibition of cytopathic changes caused by the virus,[1],complete inhibition
same,nasopharyngeal swab virus negative rate,[2],57.1%
"CCC(CC)COC(=O)[C@H](C)N[P@](=O)(OC[C@H]1O[C@@](C#N)(c2ccc3c(N)ncnn23)[C@H](O)[C@@H]1O)Oc1ccccc1 [Remdesivir, reference compound]",inhibition of the occurrence of lesions (CPE),[1],completely inhibited
(R)-2-((4-((7-chloroquinolin-4-yl) amino) pentyl) (ethyl) amino) ethan-1-ol sulfate [R-HCQ],inhibition of cytopathic changes caused by the virus,[1],complete inhibition
same,tolerability in mice compared to Rac-HCQ and S-HCQ,[3],better tolerated
same,day until which mice performed well,[3]; monitored 20 days,12 dpd
(S)-2-((4-((7-chloroquinolin-4-yl) amino) pentyl) (ethyl) amino) ethan-1-ol sulfate [S-HCQ],inhibition of cytopathic changes caused by the virus,[1],complete inhibition
same,day at which mice appeared malaise,[3]; monitored 20 days,9 dpd
